Measured values reported in ChEMBL document CHEMBL1123427, “Synthesis of thyrotropin-releasing hormone analogues. 2. Tripeptides structurally greatly differing from TRH with high central nervous system activity” (1986).
Residues, ends and D or L forms follow the SMILES beside them.

What was measured:
[1] = species on record: Mus musculus; assay: Reduction of hexobarbital induced sleeping time in mice.; type: functional
[2] = species on record: Rattus norvegicus; assay: Thyrotropin releasing activity (TSH) was evaluated by measuring the TSH response to the compound by radioimmunoassay in two doses in the rat; type: functional
Summary of the method: (§1)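 Rat two-point assay at 1 and 10 μg. TSH response is measured by radioimmunoassay. Compounds are dissolved in physiological saline (5 mL/kg), and controls receive the same volume of saline. n = 10 animals per treatment. Significance is given as p < 0.01 and p < 0.001.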

[3] = system: Rattus norvegicus; assay: Ability of 80 mg/kg to inhibit the cataleptic effect of haloperidol in rat; type: functional
[4] = species on record: Rattus norvegicus; assay: Dose that inhibited cataleptic effect of haloperidol in rat by 50%; type: functional
[5] = species on record: Rattus norvegicus; assay: Thyrotropin releasing activity (TSH) was evaluated by measuring the TSH response to the compound by radioimmunoassay in two doses in the rat; np denotes Slightly significant but not parallel TSH response to the lower and upper dose s used; type: functional, organism-based; summary of the method: as §1
[6] = system: Rattus norvegicus; assay: Ability of 80 mg/kg to inhibit the cataleptic effect of haloperidol in rat; Potentiating effect; type: functional, organism-based; parameters: dose 80 mg/kg; conditions: at 80 mg/kg
[7] = species on record: Rattus norvegicus; assay: Doses that inhibited cataleptic effect of haloperidol in rat by 50%; type: functional

Row | Structure (SMILES) | Sleeping time [1] [min] | Activity [2] [%] | inhibition in vivo at 80 mg/kg [3] [%] | ED50 [4] [mg/kg] | Activity [5] | inhibition [6] | ED50 [7] [mg/kg]
1 | CCC[C@H](NC(=O)[C@@H]1CCC(=O)N1)C(=O)N[C@H](CCSC)C(N)=O | 46.1 | 0 | 20 | – | – | – | –
2 | CC(C)C[C@H](NC(=O)[C@@H]1CCC(=O)N1)C(=O)N1CSC[C@H]1C(N)=O (HELM PEPTIDE1{[Glp].L.[O=C([C@@H]1CSCN1[*:1])[*:2]].[am]}$$$$V2.0) | 17.2 | 0 | – | 31.4 | – | – | –
3 | CCC[C@H](NC(=O)[C@@H]1CCC(=O)N1)C(=O)N1CSC[C@H]1C(N)=O (HELM PEPTIDE1{[Glp].[Nva].[O=C([C@@H]1CSCN1[*:1])[*:2]].[am]}$$$$V2.0) | 26.4 | 0 | – | 56 | – | – | –
4 | CC(C)C[C@H](NC(=O)[C@@H]1CCC(=O)N1)C(=O)N1CCCC[C@H]1C(=O)O (HELM PEPTIDE1{[Glp].L.[O=C(O)[C@@H]1CCCCN1[*:1]]}$$$$V2.0) | 33.3 | – | 20 | – | Slightly significant but not parallel | – | –
5 | CCC[C@H](NC(=O)[C@@H]1CCCC(=O)N1)C(=O)N1CSC[C@H]1C(N)=O | 23.6 | – | – | 60.3 | – | – | –
6 | CC(=O)N1CCC[C@H]1C(=O)N[C@@H](CC(C)C)C(=O)N1CCC[C@H]1C(N)=O (Ac-Pro-Leu-Pro-NH2) | 37.6 | – | 0 | – | – | – | –
7 | CCC[C@H](NC(=O)[C@@H]1CCC(=O)N1)C(=O)N[C@H](C(N)=O)[C@@H](C)CC (HELM PEPTIDE1{[Glp].[Nva].I.[am]}$$$$V2.0) | 47.7 | 0 | – | – | – | Potentiating effect | –
8 | CC(C)C[C@H](NC(=O)[C@@H]1CCC(=O)N1)C(=O)N1CCCC[C@H]1C(N)=O (HELM PEPTIDE1{[Glp].L.[O=C([C@@H]1CCCCN1[*:1])[*:2]].[am]}$$$$V2.0) | 16.6 | 7.2 | – | 38.5 | – | – | –
9 | CC(C)C[C@H](NC(=O)[C@@H]1CCC(=O)N1)C(=O)NCC(N)=O (HELM PEPTIDE1{[Glp].L.G.[am]}$$$$V2.0) | 35.8 | – | 0 | – | – | – | –
10 | CCC[C@H](NC(=O)[C@@H]1CCC(=O)N1)C(=O)N[C@@H](CC(C)C)C(N)=O (HELM PEPTIDE1{[Glp].[Nva].L.[am]}$$$$V2.0) | 43 | 0 | 20 | – | – | – | –
11 | CCC[C@H](NC(=O)[C@@H]1CCCC(=O)N1)C(=O)N1CSC[C@@H]1C(N)=O | – | – | – | – | Slightly significant but not parallel | – | –
12 | CC(C)C[C@H](NC(=O)[C@@H]1CCCN1)C(=O)N1CCC[C@H]1C(N)=O (H-Pro-Leu-Pro-NH2) | 65.6 | – | 0 | – | Slightly significant but not parallel | – | –
13 | CC(C)C[C@H](NC(=O)[C@@H]1CSCN1)C(=O)N1CCC[C@H]1C(N)=O (HELM PEPTIDE1{[O=C([C@@H]1CSCN1)[*:2]].L.P.[am]}$$$$V2.0) | 35 | 0 | 0 | – | – | – | –
14 | CC(C)C[C@H](NC(=O)[C@@H]1CCC(=O)O1)C(=O)N1CCC[C@H]1C(N)=O | 36.8 | – | 40 | – | – | – | –
15 | CCC[C@H](NC(=O)[C@@H]1CCCC(=O)N1)C(=O)N1CCC[C@H]1C(N)=O | 19.7 | 0 | – | 10.6 | – | – | –
16 | CC(C)C[C@H](NC(=O)[C@@H]1CCCC(=O)N1)C(=O)N1CCC[C@H]1C(N)=O [POSATIRELIN] | 16.4 | 2.7 | – | – | – | – | 23.5
17 | CC(C)C[C@H](NC(=O)[C@@H]1CNC(=O)N1)C(=O)N1CCC[C@H]1C(N)=O | 25.8 | 0 | 40 | – | – | – | –
18 | NC(=O)[C@@H]1CCCN1C(=O)[C@H](Cc1c[nH]cn1)NC(=O)[C@@H]1CCC(=O)N1 [PROTIRELIN] | 24.8 | 100 | 40 | – | – | – | –
